The list is not random: actives were taken first. Their share in the collection is about 1.6%.
RAD52 anneal inh = blocks human RAD52 DNA annealing; actives 0.46% (n = 360,000); AID 651710; P43351; recombinant RAD52 DNA annealing, FRET fluorescence; inhibition, % at 18.7 µM;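 active = every replicate showing at least 50% inhibition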
Apaf1 inhib = human Apaf-1 inhibition | O14727 | reconstituted apoptosome caspase-3 activity, DEVD-Rh110 fluorescence | inhibition, % at 20 µM | actives 0.71% (n = 330,000) | AID 489030; active = inhibition of at least 40% at 20 µM
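System – cell-free apoptosome with Apaf-1, procaspase-3 and caspase-9 · Buffer or medium – pH 7.5 Hepes buffer with CHAPS, BSA, DTT · Also added – cytochrome c with DEVD-Rh110 · Times – 30 min compound preincubation, 50 min activation, room temperature · Technique – Rh110 fluorescence intensity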
DNA FID counter = counter-screen for HCV NS3 helicase inhibitors: DNA intercalator displacement. AID 1845. actives 0.17% (n = 290,000). DNA fluorescent intercalator displacement, fluorescence. inhibition, % at 7.9 µM; in the data active = inhibition above about 37%;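 also: higher means more ethidium bromide displaced from hairpin DNA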
RAD54 inh = inhibitors of human RAD54 branch migration; RAD54 Holliday junction branch migration, FAM/BHQ fluorescence; actives 0.14% (n = 360,000); AID 602329; inhibition, % at 10.4 µM; Q92698;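 active = mean normalized replicate activity at least 40 and at least half of replicates scoring 40 or more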;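 also: inhibitors cause a drop in the FAM fluorescence signal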
Neddyl block = inhibitors of human cullin neddylation | P61081+Q13564 | TR-FRET cullin neddylation, biochemical | calls only at 25 µM | actives 0.58% (n = 360,000) | AID 651699; in the data active = inhibition above about 36%
UBC13 polyUb = human UBC13 polyubiquitination inhibition | P61088 | UBC13 polyubiquitin chain formation, TR-FRET | inhibition, % at 20 µM | actives 0.47% (n = 330,000) | AID 485273; in the data active = inhibition above about 45%, passing the limit was not always enough
Neddyl conf = cullin neddylation inhibition, confirmation; calls only at 25 µM; shares compounds with Neddyl block; TR-FRET cullin neddylation biochemical assay; actives 13% (n = 1,800); in the data active = inhibition above about 40%;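 also: neddylation substrate is the cullin 1 ring ligase complex with SKP2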
Calls only; – = inactive; · = no result given; + = active, no number.

SMILES	RAD52 anneal inh	Apaf1 inhib	DNA FID counter	RAD54 inh	Neddyl block	UBC13 polyUb	Neddyl conf
Cc1ccc2nc(N3CCN(C)CC3)c(C#N)cc2c1	·	–	–	–	+	–	–
COC(=O)C1C(O)=C(C=Nc2cccc3ccccc23)C(=O)CC1(C)C (stereo not drawn)	–	–	–	·	+	–	+
Nc1ccccc1OCCOc1ccccc1N	–	–	–	–	–	–	·
CC1Cc2c([nH]c3ccccc23)C(=O)N1 (stereo not drawn)	–	–	–	–	+	–	·
COc1ccccc1C#Cc1ccc([C@H]2[C@H]3CN(C(=O)C4CCCC4)CCCCN3[C@H]2CO)cc1	–	·	·	–	·	·	·
Cc1cc(C)c(C)c(OCCNCc2ccccc2)c1	–	–	–	–	–	–	·
CCc1cc2c(=O)[nH]c(-c3ccncc3)nc2s1	–	–	–	·	+	–	·
COc1cccc(CC(=O)n2nc(N)c3cc4ccc(OC)cc4nc32)c1	–	–	–	–	+	–	–
O=C(N/N=C/c1sc(N2CCOCC2)nc1-c1ccccc1)c1ccccc1O	·	–	–	–	+	–	–
C[C@H]1CN([C@@H](C)CO)S(=O)(=O)c2ccc(C#CC(C)(C)O)cc2O[C@@H]1CN(C)Cc1ccc(-c2ccccc2)cc1	–	·	·	–	·	·	·
Nc1ccc(C(=O)N/N=C/c2sc(N3CCOCC3)nc2-c2ccccc2)cc1	–	–	–	–	+	–	–
COCC(=O)Nc1ccc2c(c1)C(=O)N(C)C[C@H](OC)[C@@H](C)CN(C(=O)c1ccccc1F)[C@H](C)CO2	–	·	·	–	·	·	·
C/C=C/c1ccc([C@@H]2[C@@H](CO)N(C(=O)C3CC3)[C@H]2CN(C)C(=O)CN(C)C)cc1	–	·	·	–	·	·	·
COC(=O)c1sc(-c2ccc(C(C)(C)C)cc2)cc1NC(=O)c1ccccc1C(=O)O	–	–	–	·	+	–	·
COc1ccccc1CNC(=O)c1c(N)n(CCCN2CCOCC2)c2nc3ccccc3nc12	·	·	–	–	·	·	·
O=c1c(-c2cccnc2)nc2ccccc2n1C(c1ccccn1)c1nc2ccccc2[nH]1 (stereo not drawn)	–	·	·	·	+	·	–
O=C(N/N=C/c1sc(N2CCOCC2)nc1-c1ccccc1)c1ccccc1F	·	–	–	·	·	–	·
CO[C@@H](CN(C)S(=O)(=O)c1cn(C)cn1)[C@@H](C)CN(C(=O)Nc1ccc(C(F)(F)F)cc1)[C@H](C)CO	–	·	·	–	·	·	·
COc1ccc(N2CCc3c(C)nc4c(OC)cc(OC)cc4c32)c(OC)c1	·	–	–	–	+	–	–
CC1(C)C2CCC1(CS(=O)(=O)NC1CCCC1)C(=O)C2 (stereo not drawn)	–	–	–	–	+	–	–
COCCCNC(=O)c1cccn2c(=O)c3cc4ccccc4cc3nc12	–	–	–	–	+	–	–
O=C(N/N=C/c1ccc(-c2cccc(C(F)(F)F)c2)o1)c1ccccc1O	·	–	–	·	+	–	–
COCCNC(=O)c1ccc2c3n(nc2c1)-c1ccc(C)cc1CO3	–	–	·	–	+	–	·
COc1ccc(S(=O)(=O)N(C)C[C@@H]2OCCCC[C@H](C)Oc3ccc(NC(=O)Nc4ccccc4)cc3C(=O)N([C@@H](C)CO)C[C@@H]2C)cc1	·	·	·	–	·	·	·
COc1ccc(CCNc2oc(-c3ccco3)nc2C#N)cc1	–	–	–	–	+	–	+
Cc1ccccc1-c1ccc2c(c1)O[C@@H](CN(C)Cc1ccc(C(=O)O)cc1)[C@@H](C)CN([C@@H](C)CO)S2(=O)=O	–	·	·	–	·	·	·
O=S(=O)(N[C@H]1CC[C@H](CCn2cc(C3CC3)nn2)O[C@H]1CO)c1ccc(F)cc1	–	·	·	–	·	·	·
CCOC(=O)C(=CNc1ccc(NC2=NCC(C)S2)cc1)C(=O)OCC (stereo not drawn)	–	·	–	–	+	·	–
Cc1ccc(OCC(=O)NCCNC(=O)c2ccccn2)cc1	–	–	–	–	–	–	·

Bioassay records (PubChem)
